Data: ChEMBL document CHEMBL1124408, “3-aminopyridazine derivatives with atypical antidepressant, serotonergic, and dopaminergic activities” (J Med Chem, 1989)

How the values were obtained:
[1] = (§1) Acute toxicity in mice after intraperitoneal administration.; settings: mouse, in vivo, ip, LD50
Mus musculus [2] = test: Antidepressant activity against reserpine induced ptosis in mice after intraperitoneal administration.; type: functional; settings: ip
Method in brief: (§2)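 Female CD1 mice (18-22 g) received the drug in distilled water/gum tragacanth ip at multiple doses (7-20 mice/dose), given together with reserpine (2 mg/kg iv). One hour later, palpebral ptosis (half or more of the lid closed) was scored all-or-none. Screening dose was at most 50% of the seizure threshold dose.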

Mus musculus [3] = test: Ability to modify turning behavior of mice after intraperitoneal administration; type: functional; settings: ip, read-out: MED
Method in brief: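 Female CD1 mice (25-30 g) were lesioned by stereotaxic injection of 6-OHDA (10 μg in 1 μL saline with 1 mg/mL ascorbic acid) into the right striatum under pentobarbitone (60 mg/kg ip). Seven days later, drug in distilled water/gum tragacanth was given ip at multiple doses (7-20 mice/dose). Ipsilateral turns were counted for 2 min starting 30 min post-dose.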

Mus musculus [4] = test: Serotonergic activity was determined by measuring the potentiation of 5-hydroxytryptophan in mice upon ip administration; type: functional
Method in brief: (§3)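 Drug was injected ip in distilled water/gum tragacanth to female CD1 mice (18-22 g) at multiple doses (7-20 mice/dose), 30 min before a threshold dose of L-5-HTP (200 mg/kg ip). Mice were held singly in small cages, and tremor was scored all-or-none over the 20 min after L-5-HTP.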

Mus musculus [5] = test: Serotonergic activity by measuring the potentiation of 5-hydroxy tryptophan in mice upon ip administration; value ranges from 4.9-6.7; type: functional; method in brief: as §3
Mus musculus [6] = test: as §1; settings: in vivo, ip
Mus musculus [7] = test: Serotonergic activity by measuring the potentiation of 5-hydroxy tryptophan in mice upon ip administration; value ranges from 19-31; type: functional; method in brief: as §3
Mus musculus [8] = test: Compound was tested for antidepressant activity against reserpine induced ptosis in mice after intraperitoneal administration.; value ranges from 4-7; type: functional; settings: ip; method in brief: as §2
Mus musculus [9] = test: Compound was tested for antidepressant activity against reserpine induced ptosis in mice after intraperitoneal administration.; value ranges from 11-16; type: functional; settings: ip; method in brief: as §2
Mus musculus [10] = test: Compound was tested for antidepressant activity against reserpine induced ptosis in mice after intraperitoneal administration.; value ranges from 31-38; type: functional; settings: ip; method in brief: as §2
Mus musculus [11] = test: Compound was tested for antidepressant activity against reserpine induced ptosis in mice after intraperitoneal administration.; value ranges from 1.9-10.7; type: functional; settings: ip; method in brief: as §2
Mus musculus [12] = test: Serotonergic activity by measuring the potentiation of 5-hydroxy tryptophan in mice upon ip administration; value ranges from 1.9-11.7.; type: functional; method in brief: as §3
Mus musculus [13] = test: Serotonergic activity by measuring the potentiation of 5-hydroxy tryptophan in mice upon ip administration; value ranges from 3.8-4.9; type: functional; method in brief: as §3
Mus musculus [14] = test: Compound was tested for antidepressant activity against reserpine induced ptosis in mice after intraperitoneal administration.; value ranges from 4.0-5.7; type: functional; settings: ip; method in brief: as §2
Mus musculus [15] = test: Compound was tested for antidepressant activity against reserpine induced ptosis in mice after intraperitoneal administration.; value ranges from 24-55; type: functional; settings: ip; method in brief: as §2
Mus musculus [16] = test: Serotonergic activity by measuring the potentiation of 5-hydroxy tryptophan in mice upon ip administration; value ranges from 3-7.9.; type: functional; method in brief: as §3
Mus musculus [17] = test: Compound was tested for antidepressant activity against reserpine induced ptosis in mice after intraperitoneal administration; value ranges from 1.8-4.1; type: functional; settings: ip; method in brief: as §2
Mus musculus [18] = test: Serotonergic activity by measuring the potentiation of 5-hydroxy tryptophan in mice upon ip administration; value ranges from 3.0-4.0; type: functional; method in brief: as §3
Mus musculus [19] = test: Compound was tested for antidepressant activity against reserpine induced ptosis in mice after intraperitoneal administration.; value ranges from 5.9-6.7; type: functional; settings: ip; method in brief: as §2
Mus musculus [20] = test: Serotonergic activity by measuring the potentiation of 5-hydroxy tryptophan in mice upon ip administration; the value ranges from 3-38; type: functional; method in brief: as §3
Mus musculus [21] = test: Compound was tested for antidepressant activity against reserpine induced ptosis in mice after intraperitoneal administration.; value ranges from 3.2-6.3; type: functional; settings: ip; method in brief: as §2

SMILES | LD50 [1] [mg/kg] | ED50 (Mus musculus [2]) [mg/kg] | minimal effective dose (Mus musculus [3]) [mg/kg] | ED50 (Mus musculus [4]) [mg/kg] | further results
Cc1cc(-c2cccc(Cl)c2)nnc1NCCN1CCOCC1 | 21 | > 10 | > 2 | > 10 | –
Br.Br.Cc1cc(-c2cccc(O)c2)nnc1NCCN1CCOCC1 | > 200 | > 50 | 10 | > 30 | –
Clc1ccccc1Cc1cc(-c2ccccc2)nnc1NCCN1CCOCC1 | 95 | > 50 | 10 | > 50 | –
Cc1cc(-c2ccc(Cl)cc2)nnc1NCCN1CCOCC1 | 62 | > 10 | > 2 | – | ED50 (Mus musculus [5]): 5.8 mg/kg
Cc1cc(-c2ccccc2)nnc1NCCN1CCOCC1.Cl | – | – | – | – | LD50 (Mus musculus [6]): 63 mg/kg; ED50 (Mus musculus [7]): 24 mg/kg; ED50 (Mus musculus [8]): 5 mg/kg
Cc1cc(-c2ccccc2)nnc1NCC(C)N1CCOCC1 (centres undefined) | 54 | – | 2 | > 15 | ED50 (Mus musculus [9]): 13 mg/kg
Cc1ccc(-c2cc(C)c(NCCN3CCOCC3)nn2)cc1 | 51 | > 15 | 0.5 | > 15 | –
Cc1cc(-c2ccccc2)nnc1NC(C)CN (centres undefined) | > 200 | – | 2 | > 30 | ED50 (Mus musculus [10]): 34 mg/kg
c1ccc(Cc2cc(-c3ccccc3)nnc2NCCN2CCOCC2)cc1 | 131 | > 50 | 2 | > 50 | –
Cc1cc(-c2ccc(F)cc2)nnc1NCCN1CCOCC1 | 45 | – | 2 | – | ED50 (Mus musculus [11]): 4.5 mg/kg; ED50 (Mus musculus [12]): 4.7 mg/kg
c1ccc(-c2cc(Cc3ccc4ccccc4c3)c(NCCN3CCOCC3)nn2)cc1 | 275 | > 50 | 2 | > 100 | –
CCOC(=O)c1cc(-c2ccccc2)nnc1NCCN1CCOCC1 | 180 | > 50 | 0.5 | – | –
Cc1cc(-c2cccs2)nnc1NCCN1CCOCC1 | 59 | – | > 10 | – | ED50 (Mus musculus [13]): 4.2 mg/kg; ED50 (Mus musculus [14]): 4.8 mg/kg
COc1ccc(-c2cc(C)c(NCCN3CCOCC3)nn2)cc1 | 19 | > 5 | > 2 | > 5 | –
Cc1cc(-c2ccccc2)nnc1NCCN1CCCC1 | 70 | > 30 | – | – | –
Cc1cc(C)c(NCCN2CCOCC2)nn1 | > 100 | > 50 | > 10 | > 50 | –
c1ccc(-c2cc(-c3ccccc3)c(NCCN3CCOCC3)nn2)cc1 | 150 | > 50 | > 2 | > 25 | –
CNCCNc1nnc(-c2ccccc2)cc1C | > 200 | – | 2 | ≥ 30 | ED50 (Mus musculus [15]): 36 mg/kg
CN(C)CCCN1c2ccccc2CCc2ccc(Cl)cc21 [CLOMIPRAMINE] | – | – | – | – | ED50 (Mus musculus [16]): 4.8 mg/kg; ED50 (Mus musculus [17]): 3.3 mg/kg
Cc1cc(-c2ccccc2)nnc1NCCCCN | 300 | > 50 | 0.1 | > 30 | –
c1ccc(-c2ccc(NCCN3CCOCC3)nn2)cc1 | 250 | – | 0.5 | – | ED50 (Mus musculus [18]): 3.7 mg/kg; ED50 (Mus musculus [19]): 6 mg/kg
NC(=O)c1cc(-c2ccccc2)nnc1NCCN1CCOCC1 | – | > 40 | 2 | > 60 | –
Cc1cc(C2CCCCC2)nnc1NCCN1CCOCC1 | 43 | – | > 10 | – | ED50 (Mus musculus [20]): 16 mg/kg; ED50 (Mus musculus [21]): 4.5 mg/kg
CCc1cc(-c2ccccc2)nnc1NCCN1CCOCC1 | 31 | > 10 | 2 | > 10 | –
